Assay type in all cases: cell-based
Series [1] concerns the target T1, rat PPARα (Rattus norvegicus, UniProt P37230).
T1 sequence (P37230 1-468): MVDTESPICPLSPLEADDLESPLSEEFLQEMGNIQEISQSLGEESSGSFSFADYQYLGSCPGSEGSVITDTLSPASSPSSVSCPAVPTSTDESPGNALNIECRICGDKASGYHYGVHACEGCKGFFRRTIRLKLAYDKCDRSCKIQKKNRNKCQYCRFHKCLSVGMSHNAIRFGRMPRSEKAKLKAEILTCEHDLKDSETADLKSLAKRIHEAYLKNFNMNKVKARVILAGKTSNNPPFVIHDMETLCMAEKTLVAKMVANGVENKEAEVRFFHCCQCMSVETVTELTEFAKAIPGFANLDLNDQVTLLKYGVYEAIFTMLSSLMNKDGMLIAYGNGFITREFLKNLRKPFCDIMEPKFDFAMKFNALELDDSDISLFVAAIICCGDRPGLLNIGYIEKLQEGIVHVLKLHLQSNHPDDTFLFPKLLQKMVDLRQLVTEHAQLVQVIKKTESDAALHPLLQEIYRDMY
As to the kind of experiment: Rat PPARα reporter gene assay in COS-1 cells. The following applies: for Agonistic activity REC20 PPARα: concentration showing 20% of the agonistic activity of 30 μM BZF, ±SD; for PPARα agonistic activity (in words): up to 30 μM. On the technique in general: In a reporter assay the amount or activity of a reporter protein is the signal.

Series [2] addresses T2, rat CAR (Rattus norvegicus, UniProt Q9QUS1).
T2 sequence (Q9QUS1 1-358): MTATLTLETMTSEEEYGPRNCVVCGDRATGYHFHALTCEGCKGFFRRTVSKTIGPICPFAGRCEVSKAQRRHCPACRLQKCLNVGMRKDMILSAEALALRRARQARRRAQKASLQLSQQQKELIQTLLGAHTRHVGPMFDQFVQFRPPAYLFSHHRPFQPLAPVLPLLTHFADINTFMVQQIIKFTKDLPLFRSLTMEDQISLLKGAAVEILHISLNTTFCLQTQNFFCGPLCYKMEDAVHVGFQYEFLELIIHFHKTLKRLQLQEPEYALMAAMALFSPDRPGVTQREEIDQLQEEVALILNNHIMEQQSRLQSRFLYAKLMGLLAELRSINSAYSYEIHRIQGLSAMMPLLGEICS
The series is described as follows: Rat CAR reporter gene assay in COS-1 cells. The conditions noted are these: for Agonistic activity REC20 CAR: concentration showing 20% of the agonistic activity of 30 μM artemisinin; for Agonistic activity REC20 CAR / Inverse agonistic activity RIC20 CAR: ±SD; for Inverse agonistic activity RIC20 CAR: concentration showing 80% of the activity of the vehicle control; for CAR agonistic activity (in words) / CAR inverse agonistic activity (in words): up to 30 μM.

Series [3] has as its target T3, rat PXR (Rattus norvegicus, UniProt Q9R1A7).
T3 sequence (Q9R1A7 1-431): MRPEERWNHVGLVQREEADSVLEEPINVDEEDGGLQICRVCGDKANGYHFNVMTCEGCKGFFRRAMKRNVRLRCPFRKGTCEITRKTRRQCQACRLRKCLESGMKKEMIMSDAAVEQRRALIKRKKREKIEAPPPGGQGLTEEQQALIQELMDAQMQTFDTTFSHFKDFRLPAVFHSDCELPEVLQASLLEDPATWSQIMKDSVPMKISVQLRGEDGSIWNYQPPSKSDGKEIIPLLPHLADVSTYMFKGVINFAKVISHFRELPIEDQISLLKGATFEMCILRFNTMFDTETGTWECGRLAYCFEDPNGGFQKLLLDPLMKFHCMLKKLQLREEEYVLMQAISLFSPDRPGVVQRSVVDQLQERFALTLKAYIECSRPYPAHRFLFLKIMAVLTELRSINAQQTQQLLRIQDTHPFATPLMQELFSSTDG
The series is described as follows: Rat PXR reporter gene assay in COS-1 cells. The following applies: for Agonistic activity REC20 PXR: concentration showing 20% of the agonistic activity of 1 μM PCN, ±SD; for PXR agonistic activity (in words): up to 30 μM. In a few lines: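 COS-1 cells (1×10^4/well) co-transfected with rat PXR expression, reporter and Renilla control plasmids via jetPEI. After 24 h, test compound or 0.1% DMSO added in serum-free D-MEM for 24 h. Dual-luciferase read-out, firefly normalized to Renilla, fold vs vehicle. REC20: concentration reaching 20% of 1 μM PCN activity. Mean ± SD, ≥3 experiments in duplicate; Dunnett's test.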

Series [4] concerns the target T3, rat PXR. The conditions noted are these: microsomes of PB- and MC-treated rats, NADPH, vs boiled microsomes. In a few lines: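 Test compound (1 μmol) incubated 30 min at 37 °C in 0.1 M K,Na-phosphate pH 7.4. Mix held an NADPH-generating system and liver microsomes (60 mg protein) from male SD rats given PB 80 mg/kg i.p. plus MC 25 mg/kg p.o. daily for 3 d. Boiled microsomes were the control. Ethyl acetate extract went into DMSO and onto transfected COS-1 cells for 24 h. Normalized firefly/Renilla fold vs vehicle; n=3, t-test.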

SMILES strings stand for the structures. Values joined by “and” are separate entries in the source; they are usually repeats but may differ in a detail not shown here. Equal values may be shown once. “Also recorded” adds a separate entry of the source.

Take `CC(C)(Oc1ccc(CCNC(=O)c2ccc(Cl)cc2)cc1)C(=O)O` [BZF, bezafibrate, reference compound]: the “PPARα luciferase activity, fold” value in series [1] (30 μM) was 2.4 fold. Moreover, the “Agonistic activity REC20 PPARα” value in series [1] was found to be 3.68 ± 0.0944 µM.
Regarding `O=C(O)c1cccc(Oc2ccccc2)c1` [PBAcid, 3-phenoxybenzoic acid], in series [2], the “Agonistic activity REC20 CAR” value is reported as “- ^c (No effect (REC20 > 30 μM))”, the “Inverse agonistic activity RIC20 CAR” value was “- ^c (No effect (REC20 > 30 μM))”, the “CAR agonistic activity (in words)” value is recorded as “did not show CAR agonistic or inverse agonistic activity” and the “CAR inverse agonistic activity (in words)” value is given as “did not show CAR agonistic or inverse agonistic activity”. In series [1], the “Agonistic activity REC20 PPARα” value is 26.8 µM and 26.8 ± 21.3 µM; the “PPARα agonistic activity (in words)” value was “dose-dependent agonistic activity; also recorded: more active PPARα agonists than the parent compounds”. In series [3], the “Agonistic activity REC20 PXR” value is on record as “- ^c (No effect (REC20 > 30 μM))” and the “PXR agonistic activity (in words)” value was “inactive”.
On to `OCc1cccc(Oc2ccccc2)c1` [PBAlc, 3-phenoxybenzyl alcohol], for which, in series [2], the “Agonistic activity REC20 CAR” value is reported as “- ^c (No effect (REC20 > 30 μM))”, the “Inverse agonistic activity RIC20 CAR” value is listed as “- ^c (No effect (REC20 > 30 μM))”, the “CAR agonistic activity (in words)” value is given as “did not show CAR agonistic or inverse agonistic activity” and the “CAR inverse agonistic activity (in words)” value is given as “did not show CAR agonistic or inverse agonistic activity”. The “Agonistic activity REC20 PPARα” value in series [1] is “- ^c (No effect (REC20 > 30 μM))”. Moreover, in series [3], the “Agonistic activity REC20 PXR” value is on record as “- ^c (No effect (REC20 > 30 μM))” and the “PXR agonistic activity (in words)” value is recorded as “weak PXR agonistic activity”.
With `O=Cc1cccc(Oc2ccccc2)c1` [PBAld, 3-phenoxybenzaldehyde], in series [2], the “Agonistic activity REC20 CAR” value is “- ^c (No effect (REC20 > 30 μM))”, the “Inverse agonistic activity RIC20 CAR” value is “- ^c (No effect (REC20 > 30 μM))”, the “CAR agonistic activity (in words)” value is “did not show CAR agonistic or inverse agonistic activity” and the “CAR inverse agonistic activity (in words)” value was “did not show CAR agonistic or inverse agonistic activity”. Also, in series [1], the “Agonistic activity REC20 PPARα” value is reported as “- ^c (No effect (REC20 > 30 μM))” and the “PPARα agonistic activity (in words)” value is on record as “weak activity; also recorded: more active PPARα agonists than the parent compounds”. Moreover, in series [3], the “Agonistic activity REC20 PXR” value was “- ^c (No effect (REC20 > 30 μM))” and the “PXR agonistic activity (in words)” value was “inactive”.
Regarding `CC(=O)[C@H]1[C@H](C#N)C[C@H]2[C@@H]3CC=C4C[C@@H](O)CC[C@]4(C)[C@H]3CC[C@@]21C` [PCN, 5-Pregnen-3β-ol-20-one-16α-carbonitrile, reference compound], in series [3] (1 μM), the “PXR luciferase activity, fold compared to DMSO-treated cells” value is listed as 3.2 fold. Further, the “Agonistic activity REC20 PXR” value in series [3] worked out at 0.0887 ± 0.0118 µM.
Take `C=CCC1=C(C)C(OC(=O)C2C(C=C(C)C)C2(C)C)CC1=O` (centres unmarked) [allethrin]: in series [2], the “Agonistic activity REC20 CAR” value is reported as “- ^c (No effect (REC20 > 30 μM))” and the “Inverse agonistic activity RIC20 CAR” value is recorded as “- ^c (No effect (REC20 > 30 μM))”. In series [1], the “Agonistic activity REC20 PPARα” value is “- ^c (No effect (REC20 > 30 μM))”. Further, the “PXR activity, fold compared with the control” value (shortened to “PXR activity, fold”) in series [3] (1 μM or lower) is reported as “about 2 fold”. The “PXR activity, fold” value in series [3] (concentration range 1–30 μM) is reported as “about 3 fold”. Besides, in series [3], the “Agonistic activity REC20 PXR” value was found to be 0.668 ± 0.129 µM. Besides, the “Change of PXR activity upon incubation with rat liver microsomes” value (from here on “Change of PXR activity upon incubation”) in series [4] is listed as “slightly decreased”.
For the compound `C[C@@H]1CC[C@H]2[C@@H](C)C(=O)O[C@@H]3O[C@@]4(C)CC[C@@H]1[C@]32OO4` [artemisinin, reference compound], the “CAR luciferase activity, fold” value in series [2] (30 μM) amounted to 1.9 fold. Also, the “Agonistic activity REC20 CAR” value in series [2] is 2.53 ± 4.02 µM.
Take `CC(C)=C[C@@H]1[C@@H](C(=O)OCc2coc(Cc3ccccc3)c2)C1(C)C` [bioresmethrin]: in series [2], the “Agonistic activity REC20 CAR” value is given as “- ^c (No effect (REC20 > 30 μM))”, the “Inverse agonistic activity RIC20 CAR” value is reported as “- ^c (No effect (REC20 > 30 μM))” and the “CAR inverse agonistic activity (in words)” value is on record as “showed CAR inverse agonistic activity”. Moreover, the “Agonistic activity REC20 PPARα” value in series [1] is on record as “- ^c (No effect (REC20 > 30 μM))”. In addition, in series [3], the “Agonistic activity REC20 PXR” value came out at 1.92 ± 0.724 µM and the “PXR agonistic activity (in words)” value is recorded as “relatively weak activities”. Also, the “Change of PXR activity upon incubation” value in series [4] is reported as “slightly decreased”.
For `CC1(C)[C@H](C(=O)OCc2cccc(Oc3ccccc3)c2)[C@@H]1C=C(Cl)Cl` [cis-permethrin], in series [2], the “Agonistic activity REC20 CAR” value is “- ^c (No effect (REC20 > 30 μM))”, the “Inverse agonistic activity RIC20 CAR” value is on record as “- ^c (No effect (REC20 > 30 μM))” and the “CAR agonistic activity (in words)” value was “showed CAR agonistic activity at higher concentrations; also recorded: weak CAR agonistic activity”. Moreover, the “Agonistic activity REC20 PPARα” value in series [1] is listed as “- ^c (No effect (REC20 > 30 μM))”. For the same compound, the “PXR activity, fold” value in series [3] (concentration range 1–30 μM) is recorded as “about 3 fold”. Moreover, the “Agonistic activity REC20 PXR” value in series [3] was found to be 0.329 ± 0.0472 µM. In series [4], the “Change of PXR activity upon incubation” value is on record as “decreased”.
Consider `CC1(C)[C@H](C(=O)O[C@H](C#N)c2cccc(Oc3ccccc3)c2)[C@@H]1C=C(Br)Br` [deltamethrin], for which the “Agonistic activity REC20 PPARα” value in series [1] is reported as “- ^c (No effect (REC20 > 30 μM))”. For the same compound, in series [3], the “Agonistic activity REC20 PXR” value is 0.156 ± 0.0216 µM. Further, in series [4], the “Change of PXR activity upon incubation” value is recorded as “decreased”.
On to `CC(C)=CC1C(C(=O)OCc2cccc(Oc3ccccc3)c2)C1(C)C` (centres unmarked) [phenothrin], for which, in series [2], the “Agonistic activity REC20 CAR” value is on record as “- ^c (No effect (REC20 > 30 μM))”, the “Inverse agonistic activity RIC20 CAR” value is on record as “- ^c (No effect (REC20 > 30 μM))” and the “CAR inverse agonistic activity (in words)” value is reported as “showed CAR inverse agonistic activity”. Besides, in series [1], the “Agonistic activity REC20 PPARα” value was “- ^c (No effect (REC20 > 30 μM))”. In series [3], the “Agonistic activity REC20 PXR” value turned out to be 3.89 ± 1.03 µM and the “PXR agonistic activity (in words)” value is reported as “relatively weak activities”. The “Change of PXR activity upon incubation” value in series [4] was “to the control level; also recorded: significantly decreased”.
As to `CC1(C)[C@H](C=C(Cl)Cl)[C@H]1C(=O)OCc1cccc(Oc2ccccc2)c1` [trans-permethrin], in series [2], the “Agonistic activity REC20 CAR” value is 4.19 µM and 4.19 ± 3.26 µM; the “Inverse agonistic activity RIC20 CAR” value is listed as “- ^c (No effect (REC20 > 30 μM))”; the “CAR agonistic activity (in words)” value is recorded as “showed CAR agonistic activity at higher concentrations; also recorded: weak CAR agonistic activity”. For the same compound, the “Agonistic activity REC20 PPARα” value in series [1] was “- ^c (No effect (REC20 > 30 μM))”. The “PXR activity, fold” value in series [3] (1 μM or lower) is “about 2 fold”. The “PXR activity, fold” value in series [3] (concentration range 1–30 μM) is recorded as “about 3 fold”. In addition, the “Agonistic activity REC20 PXR” value in series [3] worked out at 0.674 ± 0.0526 µM. Further, in series [4], the “Change of PXR activity upon incubation” value is “decreased”.

Source of the values: article PMC6745485 (Heliyon, 2019).
